In the library only some 4.5% were active in any assay of this set; here they are far more common.
TAAR1 agonist = human TAAR1 agonists, primary screen, Fluo-8 calcium fluorescence, CHO RD-HGA16 cells; vehicle wells 0%, saturating PEA agonist 100%; activation, % at 3 µM; hit rate 0.99% among 360,000;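 active = activation above the mean activation of all test compounds in the run plus 3 SD, cut at about 38% in these data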
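test system = CHO RD-HGA16 cells carrying human TAAR1 plus Gα16 | schedule = 17-24 h seeding, 75 min 37 °C dye, 30 min RT | compound dosing = 3 µM single concentration | control set = DMSO and PEA EC100 | replicates = n 1 | signal = Fluo-8 fluorescence, 5 s baseline then 140 s kinetic read | measure = percent activation vs PEA EC100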
GPR7 antag = GPR7 receptor antagonists, primary screen, cell-based, fluorescence, single concentration; Neuropeptides B/W receptor type 1 (Homo sapiens), P48145; GPR7-expressing cells, fluorescence antagonist assay; inhibition, % at 4.4 µM; hit rate 1.1% among 290,000; AID 1861, 2009; in the data active = inhibition above about 16%, passing the limit was not always enough;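 note: cells stimulated with the agonist NPW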
Target sequence (P48145 whole entry, looked up): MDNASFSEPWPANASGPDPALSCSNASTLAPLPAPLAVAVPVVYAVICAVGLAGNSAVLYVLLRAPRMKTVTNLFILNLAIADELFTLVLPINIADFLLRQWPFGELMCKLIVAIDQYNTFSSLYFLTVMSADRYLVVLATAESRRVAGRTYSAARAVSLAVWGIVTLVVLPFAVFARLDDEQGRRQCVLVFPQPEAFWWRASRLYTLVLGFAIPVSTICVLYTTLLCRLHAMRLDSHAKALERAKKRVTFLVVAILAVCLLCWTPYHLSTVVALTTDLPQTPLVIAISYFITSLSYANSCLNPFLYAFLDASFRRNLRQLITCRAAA
OX1R antag-1 = antagonists of human orexin 1 receptor (OX1R) | inhibition, % at 6.6 µM | AID 485270, 2010 | hit rate 1.8% among 330,000 | OX1R-expressing cells, FRET antagonist read-out | Orexin/Hypocretin receptor type 1 (Homo sapiens), O43613; in the data active = inhibition mostly above about 38%, no sharp cut-off; inactive = mostly below about 40%
CHO parental Ca = ATP-evoked calcium signal inhibitors, parental CHO, primary screen, counter-screen for OX1R antagonist project, cell-based, fluorescence, Fluo-8 calcium dye; parental CHO-K1, ATP-induced calcium, Fluo-8 fluorescence; inhibition, % at 5.6 µM; hit rate 0.63% among 330,000;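 active = inhibition above that plate's mean sample inhibition plus 3 SD, cut at about 26% in these data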
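test system = CHO parental line | reagent = ATP stimulus | measured by = intracellular calcium via Fluo-8 no-wash fluorescent dye | control set = ATP and no-ATP DMSO wells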
OX1R antag-2 = OX1R (HCRTR1) antagonists, primary screen, fluorescence, CHO/OX1R cells, Fluo-8 calcium, orexin A; Orexin/Hypocretin receptor type 1 (Homo sapiens), O43613; Fluo-8 calcium fluorescence; inhibition, % at 5 µM; hit rate 0.43% among 330,000; AID 434989, 2010;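 active = inhibition above its plate's threshold, mean inhibition of all tested compounds on the plate plus 3 SD, cut at about 37% in these data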
TAAR1 antag = human TAAR1 antagonists, primary screen, Fluo-8 calcium fluorescence, CHO RD-HGA16 cells. antagonist. inhibition, % at 3 µM. hit rate 1.5% among 360,000;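 active = inhibition above a per-plate cutoff, the mean inhibition of test compounds on that plate plus 3 SD, cut at about 49% in these data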
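Test system – hTAAR1-expressing CHO RD-HGA16 cells, Gα16-coupled · Reagent – β-PEA at EC80 concentration, post-compound challenge · Compound dosing – 3 µM, single point · Timing – 140 s kinetic read after compound, 140 s after agonist · Detection – Fluo-8 intracellular calcium dye fluorescence, real-time kinetic reads · Control set – DMSO and EC80 PEA controls · Repeats – n of 1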
Each line names hits and unclear results; the compound was inactive in the other large screens.

CSc1ccc(S(=O)(=O)Nc2ccc(F)cc2)cc1	TAAR1 agonist 39
COC(=O)[C@]12C[C@H](CC(=O)NCCC(C)C)C(=O)N(Cc3ccc4c(c3)OCO4)C1=C[C@H](C(C)(C)C)O[C@@H]2C	none (no result: GPR7 antag, OX1R antag-1, CHO parental Ca, OX1R antag-2)
O=C(CC1SC(=Nc2ccccc2)N(CCCO)C1=O)Nc1ccc(Cl)cc1 (centres undefined)	CHO parental Ca 65.7, OX1R antag-2 77.0 (no result: TAAR1 agonist, TAAR1 antag)
O=C(NC(=S)NCCC1=CCCCC1)c1ccccc1Br	OX1R antag-1 65
Cc1ccc2nc(SCC(=O)c3ccc(Cl)s3)[nH]c2c1	OX1R antag-1 56.4
COc1cc(C(=O)Nc2cccc(-n3cnnn3)c2)cc(OC)c1OC	none
COc1cccc2c1C(=O)c1c(O)c3c(c(O)c1C2=O)C[C@@](O)(C(=O)CO)C[C@@H]3O[C@H]1C[C@H](N)[C@@H](O)[C@H](C)O1	OX1R antag-1 41 (no result: TAAR1 agonist, GPR7 antag, TAAR1 antag)
COc1ccc(NCc2n[nH]c(=O)c3ccccc23)cc1	none
CCN(CC)C(=O)c1cc([N+](=O)[O-])cc2c1-c1ccc([N+](=O)[O-])cc1C2=C(C#N)C#N	OX1R antag-1 70.6
Cc1ccc(-c2nn(-c3ccccc3)cc2/C=C/C(=O)OCC(=O)NC2CC2)o1	CHO parental Ca 83.2, OX1R antag-2 76.8
CCc1cccc(CC)c1NC(=O)CO/N=C(\C)c1cccs1	none
Cc1nn(-c2ccccc2)nc1C(=O)Nc1nnc(C(F)(F)F)s1	OX1R antag-1 41
O=C(CNC(=O)c1ccc2c(c1)OCO2)N/N=C/c1cccc([N+](=O)[O-])c1	none
CCn1c(=N)n(CC(=O)c2ccc(Br)s2)c2ccccc21	GPR7 antag 20.4
CC(OC(=O)c1cc2c(ccc3ccccc32)oc1=O)c1nc2ccccc2s1 (centres undefined)	none
Cc1ccc(C)n1-n1c(C)nc2sc(-c3ccccc3)cc2c1=O	CHO parental Ca 39
COc1ccccc1/C=N/NC(=O)c1ccc(NC(=O)c2ccccc2Br)cc1	TAAR1 antag 51
Cc1csc(NC(=O)c2cccc(S(=O)(=O)N3CCCCC3)c2)n1	none
Cc1cccc(/C=N/NC(=O)c2cc(C3CC3)nc3ccccc23)n1	OX1R antag-1 74
O=C(Nc1ccc(NC(=O)c2ccc(Cl)cc2Cl)cc1)c1cccs1	none
COc1ccc(C[C@H]2CN3C(=NC[C@@H]3Cc3ccccc3)N2CCNC(=O)c2ccc(C)c(Br)c2)cc1	none (no result: TAAR1 agonist, TAAR1 antag)
Cc1ccc(S(=O)(=O)N2C[C@@H]3[C@H]4CC[C@H](C4)[C@@H]3[C@@H](C)C2CC(=O)c2ccccc2)cc1 (some centres undefined)	none (no result: GPR7 antag)
CC1Cc2cc(S(=O)(=O)N3CCCCC3C)ccc2N1C(=O)C1CCC1 (centres undefined)	none
COCC(C)n1c(SCC(=O)N2CCc3ccccc3C2)nc2ccccc2c1=O (centres undefined)	OX1R antag-1 70
CC(NCCCSc1ccccc1)C(O)c1ccc(O)cc1 (centres undefined)	none (no result: GPR7 antag, OX1R antag-1, CHO parental Ca, OX1R antag-2)
CCOC(=O)CCCCCN1C(=O)c2cccc3cccc(c23)C1=O	none
C[C@@H]1CCCCO[C@@H](CN(C)Cc2ccc(Cl)c(Cl)c2)[C@@H](C)CN([C@H](C)CO)C(=O)c2cc(NC(=O)CCC(F)(F)F)ccc2O1	none (no result: GPR7 antag, OX1R antag-1, CHO parental Ca, OX1R antag-2)
COc1ccccc1NCC(O)Cn1c2ccccc2c2ccccc21 (centres undefined)	none
NC1=NC[C@H](Cc2ccccc2)N1CCCCC1CCCCC1	CHO parental Ca 74, OX1R antag-2 75, TAAR1 antag 58 (no result: GPR7 antag)
CC1CC1C(=O)OCC(=O)NNC(=O)c1ccc([N+](=O)[O-])cc1 (centres undefined)	OX1R antag-1 34.3 (no result: GPR7 antag)
Cc1ccc([N+](=O)[O-])cc1NC(=O)CN(C1CCCCC1)S(=O)(=O)c1ccc(Cl)cc1	none (no result: OX1R antag-1, CHO parental Ca, OX1R antag-2)
COC(=O)C1=C(C)N(C)C(=NCc2ccc3c(c2)OCO3)NC1c1ccc(Cl)cc1 (centres undefined)	none (no result: GPR7 antag, OX1R antag-1, CHO parental Ca, OX1R antag-2)
COc1ccc(-c2cc(C(=O)N3CCN(c4ccccc4)CC3)c3ccccc3n2)cc1OC	none
Cc1csc(NC(=O)CCc2c(C)nc3cc(-c4ccc(Cl)cc4)nn3c2C)n1	none
COc1cccc(CNC(=O)[C@H]2CCCN2C(=O)[C@H]2CCCN2C(=O)c2cccc(OC)c2)c1	none (no result: GPR7 antag, OX1R antag-1, CHO parental Ca, OX1R antag-2)
Cc1ccc(C)c(S(=O)(=O)N2CCCOC2CNC(=O)C(=O)NCCc2ccccc2)c1 (centres undefined)	OX1R antag-1 54.0

Source: PubChem BioAssay
